pIC50: −log10 of the molar value. The source made the active and inactive calls. No cut-off for these calls is given here.
What was measured:
[1] = biological target: T1, Type-1 angiotensin II receptor (Oryctolagus cuniculus, UniProt P34976); assay: Evaluation of Angiotensin II antagonistic activity by displacement of [125I]-Sar Ile-AII at the rabbit aorta Angiotensin II receptor, type 1; format: tissue-based
T1 sequence (P34976 whole entry): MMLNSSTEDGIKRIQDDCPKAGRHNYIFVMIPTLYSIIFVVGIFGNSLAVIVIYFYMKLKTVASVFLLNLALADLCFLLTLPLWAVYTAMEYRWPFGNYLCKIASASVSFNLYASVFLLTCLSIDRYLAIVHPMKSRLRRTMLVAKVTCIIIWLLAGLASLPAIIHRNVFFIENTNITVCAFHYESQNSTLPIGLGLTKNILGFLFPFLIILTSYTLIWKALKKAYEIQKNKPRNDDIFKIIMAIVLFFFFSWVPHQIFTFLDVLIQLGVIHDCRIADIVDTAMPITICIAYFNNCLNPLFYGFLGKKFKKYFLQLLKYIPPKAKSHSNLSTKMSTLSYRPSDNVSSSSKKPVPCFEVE
Summary of the method: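 Rabbit aorta membranes, run without BSA. Competition against [¹²⁵I]Sar¹Ile⁸-AII, in duplicate tubes. Some values are means of two or more separate assays. Standard error is estimated at <30% of the mean.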

Rattus norvegicus [2] = assay: Time to produce onset of action for inhibition of Angiotensin II pressor response in conscious, normotensive rats at 0.3 mg/kg po; format: functional
Summary of the method: (§1)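 Conscious male Sprague-Dawley rats (300–400 g), instrumented for iv dosing and arterial pressure. A single iv or po bolus of compound (PEG 400 for some oral doses), then repeated AII challenges at 0.1 μg/kg iv. […] Averaged from at least two rats unless noted.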

Rattus norvegicus [3] = assay: Time to produce onset of action for inhibition of Angiotensin II pressor response in conscious, normotensive rats at 1 mg/kg iv; format: functional; summary of the method: as §1
Rattus norvegicus [4] = assay: Time to produce onset of action for inhibition of Angiotensin II pressor response in conscious, normotensive rats at 1 mg/kg po; format: functional; summary of the method: as §1
Rattus norvegicus [5] = assay: Time to produce onset of action for inhibition of Angiotensin II pressor response in conscious, normotensive rats at 0.3 mg/kg iv; format: functional; summary of the method: as §1
Rattus norvegicus [6] = assay: Peak percent inhibition of Angiotensin II pressor response in conscious, normotensive rats at 0.3 mg/kg iv; format: functional
Summary of the method: (§2)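 Male Sprague-Dawley rats (300–400 g), conscious, catheterized for iv dosing and for arterial pressure and heart rate. Compound given iv or po; PEG 400 vehicle in some oral cases. AII 0.1 μg/kg iv boluses at set intervals afterward. % inhibition of the MAP rise was calculated at each time point, and the peak was taken. Averaged from at least two rats unless noted.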

Rattus norvegicus [7] = assay: Peak percent inhibition of Angiotensin II pressor response in conscious, normotensive rats at 1 mg/kg iv; format: functional; summary of the method: as §2
Rattus norvegicus [8] = assay: Peak percent inhibition of Angiotensin II pressor response in conscious, normotensive rats at 1 mg/kg po; format: functional; summary of the method: as §2
Rattus norvegicus [9] = assay: Peak percent inhibition of Angiotensin II pressor response in conscious, normotensive rats at 0.3 mg/kg po; format: functional; summary of the method: as §2
Rattus norvegicus [10] = assay: Time to produce onset of action for inhibition of Angiotensin II pressor response in conscious, normotensive rats at 1 mg/kg iv; Not active; format: functional, organism-based; design: dose 1 mg/kg; summary of the method: as §1
Rattus norvegicus [11] = assay: Time to produce onset of action for inhibition of Angiotensin II pressor response in conscious, normotensive rats at 0.1 mg/kg iv; format: functional; summary of the method: as §1
Rattus norvegicus [12] = assay: Peak percent inhibition of Angiotensin II pressor response in conscious, normotensive rats at 0.1 mg/kg po; format: functional; summary of the method: as §2
Rattus norvegicus [13] = assay: Peak percent inhibition of Angiotensin II pressor response in conscious, normotensive rats at 0.1 mg/kg iv; format: functional; summary of the method: as §2
Rattus norvegicus [14] = assay: Time to produce onset of action for inhibition of Angiotensin II pressor response in conscious, normotensive rats at 0.1 mg/kg po; format: functional; summary of the method: as §1
Rattus norvegicus [15] = assay: Time to produce onset of action for inhibition of Angiotensin II pressor response in conscious, normotensive rats at 0..3 mg/kg iv; format: functional; summary of the method: as §1
Rattus norvegicus [16] = assay: Time to produce onset of action for inhibition of pressor response in conscious, normotensive rats at 3 mg/kg iv (no. of animals treated); format: functional; summary of the method: as §1
Rattus norvegicus [17] = assay: Peak percent inhibition of Angiotensin II pressor response in conscious, normotensive rats at 3 mg/kg iv (no. of animals treated); format: functional; summary of the method: as §2
Rattus norvegicus [18] = assay: Time to produce onset of action for inhibition of pressor response in conscious, normotensive rats at 0.1 mg/kg iv (no. of animals treated); format: functional; summary of the method: as §1
Rattus norvegicus [19] = assay: Time to produce onset of action for inhibition of pressor response in conscious, normotensive rats at 0.3 mg/kg iv (no. of animals treated); format: functional; summary of the method: as §1
Rattus norvegicus [20] = assay: Time to produce onset of action for inhibition of pressor response in conscious, normotensive rats at 0.3 mg/kg po (no. of animals treated); format: functional; summary of the method: as §1
Rattus norvegicus [21] = assay: Time to produce onset of action for inhibition of pressor response in conscious, normotensive rats at 1 mg/kg po (no. of animals treated); format: functional; summary of the method: as §1
Rattus norvegicus [22] = assay: Peak percent inhibition of Angiotensin II pressor response in conscious, normotensive rats at 0.1 mg/kg iv (no. of animals treated); format: functional; summary of the method: as §2
Rattus norvegicus [23] = assay: Peak percent inhibition of Angiotensin II pressor response in conscious, normotensive rats at 0.3 mg/kg iv (no. of animals treated); format: functional; summary of the method: as §2
Rattus norvegicus [24] = assay: Peak percent inhibition of Angiotensin II pressor response in conscious, normotensive rats at 0.3 mg/kg po (no. of animals treated); format: functional; summary of the method: as §2
Rattus norvegicus [25] = assay: Peak percent inhibition of Angiotensin II pressor response in conscious, normotensive rats at 1 mg/kg po (no. of animals treated); format: functional; summary of the method: as §2
Rattus norvegicus [26] = assay: Time to produce onset of action for inhibition of Angiotensin II pressor response in conscious, normotensive rats 1 at mg/kg iv; format: functional; summary of the method: as §1
Rattus norvegicus [27] = assay: Peak percent inhibition of Angiotensin II pressor response in conscious, normotensive rats 1 at mg/kg iv; format: functional; summary of the method: as §2
Rattus norvegicus [28] = assay: Time to produce onset of action for inhibition of pressor response in conscious, normotensive rats 0.3 mg/kg po (no. of animals treated); format: functional; summary of the method: as §1
Rattus norvegicus [29] = assay: Time to produce onset of action for inhibition of pressor response in conscious, normotensive rats at 1 mg/kg iv (no. of animals treated); format: functional; summary of the method: as §1
Rattus norvegicus [30] = assay: Peak percent inhibition of Angiotensin II pressor response in conscious, normotensive rats at 1 mg/kg iv (no. of animals treated); format: functional; summary of the method: as §2
Rattus norvegicus [31] = assay: Peak percent inhibition of Angiotensin II pressor response in conscious, normotensive rats at 3 mg/kg po (no. of animals treated); format: functional; summary of the method: as §2
Rattus norvegicus [32] = assay: Time to produce onset of action for inhibition of pressor response in conscious, normotensive rats at 3 mg/kg po (no. of animals treated); format: functional; summary of the method: as §1
Rattus norvegicus [33] = assay: Peak percent inhibition of Angiotensin II pressor response in conscious, normotensive rats at 0.3 mg/kg po(no. of animals treated); format: functional; summary of the method: as §2

## CCCc1nn(-c2ccccc2C(F)(F)F)c(C(=O)O)c1Cc1ccc(-c2ccccc2-c2nn[nH]n2)cc1
[1]
  pIC50: 9.17
Rattus norvegicus [2]
  Duration: >3.5 h
Rattus norvegicus [3]
  Duration: >6 h
Rattus norvegicus [4]
  Duration: >3.5 h
Rattus norvegicus [5]
  Duration: ~4 h
Rattus norvegicus [6]
  inhibition in vivo at 0.3 mg/kg: 77%
Rattus norvegicus [7]
  inhibition in vivo at 1 mg/kg: 100%
Rattus norvegicus [8]
  inhibition in vivo at 1 mg/kg: 71%
Rattus norvegicus [9]
  inhibition in vivo at 0.3 mg/kg: 57%

## CCCCc1nn(-c2c(Cl)cccc2Cl)c(C(=O)OCC)c1Cc1ccc(-c2ccccc2-c2nn[nH]n2)cc1
Rattus norvegicus [10]
  Duration: inactive
Rattus norvegicus [7]
  inhibition in vivo at 1 mg/kg: 16%

## CCCc1nn(CC(F)(F)F)c(C(=O)O)c1Cc1ccc(-c2ccccc2-c2nn[nH]n2)cc1
[1]
  pIC50: 8.80
Rattus norvegicus [11]
  Duration: ~5 h
Rattus norvegicus [2]
  Duration: >3 h
Rattus norvegicus [4]
  Duration: >23 h
Rattus norvegicus [5]
  Duration: >24 h
Rattus norvegicus [12]
  inhibition in vivo at 0.1 mg/kg: 54%
Rattus norvegicus [13]
  inhibition in vivo at 0.1 mg/kg: 62%
Rattus norvegicus [6]
  inhibition in vivo at 0.3 mg/kg: 93%
Rattus norvegicus [8]
  inhibition in vivo at 1 mg/kg: 75%
Rattus norvegicus [9]
  inhibition in vivo at 0.3 mg/kg: 66%
Rattus norvegicus [14]
  Duration: ~2 h

## CCCCc1nn(-c2ccccc2Cl)c(C(=O)O)c1Cc1ccc(-c2ccccc2-c2nn[nH]n2)cc1
[1]
  pIC50: 9.46
Rattus norvegicus [3]
  Duration: >6 h
Rattus norvegicus [4]
  Duration: >3 h
Rattus norvegicus [5]
  Duration: ~3.8 h
Rattus norvegicus [6]
  inhibition in vivo at 0.3 mg/kg: 73%
Rattus norvegicus [7]
  inhibition in vivo at 1 mg/kg: 93%
Rattus norvegicus [8]
  inhibition in vivo at 1 mg/kg: 64%

## CCCc1nn(Cc2ccccc2)c(C(=O)O)c1Cc1ccc(-c2ccccc2-c2nn[nH]n2)cc1
[1]
  pIC50: 9.38
Rattus norvegicus [15]
  Duration: >24 h
Rattus norvegicus [2]
  Duration: >4 h
Rattus norvegicus [4]
  Duration: >23 h
Rattus norvegicus [6]
  inhibition in vivo at 0.3 mg/kg: 95%
Rattus norvegicus [8]
  inhibition in vivo at 1 mg/kg: 100%
Rattus norvegicus [9]
  inhibition in vivo at 0.3 mg/kg: 82%

## CCCCc1nc(-c2ccccc2)c(C(=O)O)n1Cc1ccc(-c2ccccc2-c2nn[nH]n2)cc1
[1]
  pIC50: 8.68
Rattus norvegicus [16]
  Duration: >24 h
Rattus norvegicus [17]
  inhibition in vivo at 3 mg/kg: 100%

## CCCCc1nc(Cl)c(C(=O)O)n1Cc1ccc(-c2ccccc2-c2nn[nH]n2)cc1 [CARBOXYLIC ACID METABOLITE]
Rattus norvegicus [18]
  Duration: ~4 h
Rattus norvegicus [19]
  Duration: >29 h
Rattus norvegicus [20]
  Duration: 2.8 h
Rattus norvegicus [21]
  Duration: >7 h
Rattus norvegicus [22]
  inhibition in vivo at 0.1 mg/kg: 63%
Rattus norvegicus [23]
  inhibition in vivo at 0.3 mg/kg: 100%
Rattus norvegicus [24]
  inhibition in vivo at 0.3 mg/kg: 63%
Rattus norvegicus [25]
  inhibition in vivo at 1 mg/kg: 72%

## CCCCc1nn(-c2ccccc2)c(C(=O)O)c1Cc1ccc(-c2ccccc2-c2nn[nH]n2)cc1
[1]
  pIC50: 8.54
Rattus norvegicus [26]
  Duration: >6 h
Rattus norvegicus [27]
  Inhibition: 96%

## CCCCc1nc(Cl)c(CO)n1Cc1ccc(-c2ccccc2-c2nnn[nH]2)cc1 [LOSARTAN]
Rattus norvegicus [28]
  Duration: >3.5 h
Rattus norvegicus [19]
  Duration: 5.5 h
Rattus norvegicus [29]
  Duration: >6 h
Rattus norvegicus [23]
  inhibition in vivo at 0.3 mg/kg: 52%
Rattus norvegicus [24]
  inhibition in vivo at 0.3 mg/kg: 36%
Rattus norvegicus [30]
  inhibition in vivo at 1 mg/kg: 78%
Rattus norvegicus [31]
  inhibition in vivo at 3 mg/kg: 94%
Rattus norvegicus [32]
  Duration: >4.5 h

## CCCCc1n[nH]c(C(=O)O)c1Cc1ccc(-c2ccccc2-c2nn[nH]n2)cc1
[1]
  pIC50: 8.70
Rattus norvegicus [29]
  Duration: >6 h
Rattus norvegicus [30]
  inhibition in vivo at 1 mg/kg: 94%

## CCCCc1nn(Cc2ccccc2)c(C(=O)O)c1Cc1ccc(-c2ccccc2-c2nn[nH]n2)cc1
[1]
  pIC50: 9.70
Rattus norvegicus [11]
  Duration: >5 h
Rattus norvegicus [2]
  Duration: >3 h
Rattus norvegicus [4]
  Duration: >24 h
Rattus norvegicus [13]
  inhibition in vivo at 0.1 mg/kg: 68%
Rattus norvegicus [33]
  inhibition in vivo at 0.3 mg/kg: 75%
Rattus norvegicus [8]
  inhibition in vivo at 1 mg/kg: 100%

## CCCCc1nc(-c2ccccc2Cl)c(C(=O)O)n1Cc1ccc(-c2ccccc2-c2nn[nH]n2)cc1
[1]
  pIC50: 9.26
Rattus norvegicus [18]
  Duration: >6 h
Rattus norvegicus [20]
  Duration: 0.4 h
Rattus norvegicus [22]
  inhibition in vivo at 0.1 mg/kg: 88%
Rattus norvegicus [33]
  inhibition in vivo at 0.3 mg/kg: 50%

— ChEMBL document CHEMBL1126899, “Nonpeptide angiotensin II antagonists derived from 1H-pyrazole-5-carboxylates and 4-aryl-1H-imidazole-5-carboxylates” (J Med Chem, 1993)
